Measurements from ChEMBL document CHEMBL3576849, “De Novo Conception of Small Molecule Modulators Based on Endogenous Peptide Ligands: Pyrrolodiazepin-2-one γ-Turn Mimics That Differentially Modulate Urotensin II Receptor-Mediated Vasoconstriction ex Vivo” (J Med Chem, 2015).
Calls of active or inactive are those of the source. The rule behind the calls is not given here.

Tests used:
[1] = target: T1, Urotensin-2 receptor (Homo sapiens) (UniProt Q9UKP6); assay: Induction of [125I]-human urotensin-2 binding to human urotensin-2 receptor expressed in CHO cells at 100 uM after 90 mins by gamma counting analysis relative to control; format: cell-based
T1 sequence (whole entry): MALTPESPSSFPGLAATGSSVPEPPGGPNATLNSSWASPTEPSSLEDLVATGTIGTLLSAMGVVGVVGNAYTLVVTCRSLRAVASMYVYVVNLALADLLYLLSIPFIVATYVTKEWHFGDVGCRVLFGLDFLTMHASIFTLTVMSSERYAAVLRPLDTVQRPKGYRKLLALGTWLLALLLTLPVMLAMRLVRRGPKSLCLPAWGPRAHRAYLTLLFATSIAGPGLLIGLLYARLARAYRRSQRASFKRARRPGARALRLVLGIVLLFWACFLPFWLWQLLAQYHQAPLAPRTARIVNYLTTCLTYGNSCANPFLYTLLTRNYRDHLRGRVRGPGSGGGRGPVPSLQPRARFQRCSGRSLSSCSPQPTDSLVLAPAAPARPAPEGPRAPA
Outline: (§1)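 Whole CHO cells stably expressing human UT, plated at 150,000 cells/well, incubated with test compound (100 µM) and 0.2 nM 125I-hUII for 90 min at room temperature. Cells were washed and lysed, and bound radioactivity was gamma-counted. Results are % of specific binding without competitor. Non-specific binding was defined with 10 µM hUII. At least triplicate; mean ± S.E.M.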

[2] = target: T2, Urotensin-2 receptor (Rattus norvegicus) (UniProt P49684); assay: Agonist activity at urotensin-2 receptor in Sprague-Dawley rat thoracic aortic ring assessed as induction of aortic ring contraction at 10 to 100 uM
T2 sequence (whole entry): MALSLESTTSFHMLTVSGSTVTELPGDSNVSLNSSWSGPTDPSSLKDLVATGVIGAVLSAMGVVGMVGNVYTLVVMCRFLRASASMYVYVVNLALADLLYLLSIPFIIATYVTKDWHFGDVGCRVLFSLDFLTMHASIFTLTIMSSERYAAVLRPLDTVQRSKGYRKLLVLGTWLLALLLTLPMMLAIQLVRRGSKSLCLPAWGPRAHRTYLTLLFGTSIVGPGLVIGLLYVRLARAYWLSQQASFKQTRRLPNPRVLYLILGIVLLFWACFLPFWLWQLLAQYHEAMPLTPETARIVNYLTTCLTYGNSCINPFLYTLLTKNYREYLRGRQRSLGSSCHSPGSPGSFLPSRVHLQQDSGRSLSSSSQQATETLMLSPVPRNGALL
Outline: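 Thoracic aortic rings from adult male Sprague-Dawley rats (250–300 g, killed by CO2 asphyxiation); analog added alone to the organ chamber at 10 or 100 µM to test for contraction. 40 mM KCl contractions served as control at start and end. Run at least in triplicate.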

[3] = target: T2, Urotensin-2 receptor (Rattus norvegicus); assay: Modulation of urotensin-2 receptor in Sprague-Dawley rat thoracic aortic ring assessed as human urotensin-2 Emax for induction of aortic ring contraction at 10 uM preincubated for 15 mins followed by human urotensin-2 addition (reference value: 116 +/- 3%)
Outline: (§2)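 Thoracic aortic rings from adult male Sprague-Dawley rats (250–300 g, killed by CO2). Rings were exposed to test compound for 15 min, then cumulative hUII concentration-response curves were run (10-10–3.10-6 M). Contraction is expressed as % of the 40 mM KCl response, with KCl given at the start and end. EC50/pEC50/Emax come from a variable-slope sigmoidal fit. At least triplicate.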

[4] = target: T2, Urotensin-2 receptor (Rattus norvegicus); assay: Modulation of urotensin-2 receptor in Sprague-Dawley rat thoracic aortic ring assessed as urotensin-2 related peptide Emax for induction of aortic ring contraction at 10 uM preincubated for 15 mins followed by urotensin-2 related peptide addition (reference value: 132 +/- 4%)
[5] = target: T1, Urotensin-2 receptor (Homo sapiens); assay: Effect on [125I]-human urotensin-2 binding to human urotensin-2 receptor expressed in CHO cells at 100 uM after 90 mins by gamma counting analysis relative to control; format: cell-based; outline: as §1
[6] = target: T2, Urotensin-2 receptor (Rattus norvegicus); assay: Modulation of urotensin-2 receptor in Sprague-Dawley rat thoracic aortic ring assessed as human urotensin-2 Emax for induction of aortic ring contraction at 11 uM preincubated for 15 mins followed by human urotensin-2 addition (reference value: 116 +/- 3%)
[7] = target: T2, Urotensin-2 receptor (Rattus norvegicus); assay: Modulation of urotensin-2 receptor in Sprague-Dawley rat thoracic aortic ring assessed as urotensin-2 related peptide Emax for induction of aortic ring contraction at 11 uM preincubated for 15 mins followed by urotensin-2 related peptide addition (reference value: 132 +/- 4%)
[8] = target: T1, Urotensin-2 receptor (Homo sapiens); assay: Displacement of [125I]-human urotensin-2 from human urotensin-2 receptor expressed in CHO cells at 100 uM after 90 mins by gamma counting analysis relative to control; format: cell-based
Outline: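 Incubated 90 min at room temperature with 100 µM compound plus 0.2 nM 125I-hUII (chloramine-T labelled). Cells washed and lysed, bound radioactivity gamma-counted. Reported as % of specific binding without competitor; nonspecific binding defined with 10 µM hUII. At least triplicate.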

[9] = target: T2, Urotensin-2 receptor (Rattus norvegicus); assay: Modulation of urotensin-2 receptor in Sprague-Dawley rat thoracic aortic ring assessed as human urotensin-2 Emax for induction of aortic ring contraction at 15 uM preincubated for 15 mins followed by human urotensin-2 addition (reference value: 116 +/- 3%); outline: as §2
[10] = target: T2, Urotensin-2 receptor (Rattus norvegicus); assay: Modulation of urotensin-2 receptor in Sprague-Dawley rat thoracic aortic ring assessed as urotensin-2 related peptide Emax for induction of aortic ring contraction at 15 uM preincubated for 15 mins followed by urotensin-2 related peptide addition (reference value: 132 +/- 4%)
[11] = target: T2, Urotensin-2 receptor (Rattus norvegicus); assay: Modulation of urotensin-2 receptor in Sprague-Dawley rat thoracic aortic ring assessed as human urotensin-2 Emax for induction of aortic ring contraction at 14 uM preincubated for 15 mins followed by human urotensin-2 addition (reference value: 116 +/- 3%)
[12] = target: T2, Urotensin-2 receptor (Rattus norvegicus); assay: Modulation of urotensin-2 receptor in Sprague-Dawley rat thoracic aortic ring assessed as human urotensin-2 Emax for induction of aortic ring contraction at 4 uM preincubated for 15 mins followed by human urotensin-2 addition (reference value: 116 +/- 3%)
[13] = target: T2, Urotensin-2 receptor (Rattus norvegicus); assay: Modulation of urotensin-2 receptor in Sprague-Dawley rat thoracic aortic ring assessed as human urotensin-2 Emax for induction of aortic ring contraction at 1 uM preincubated for 15 mins followed by human urotensin-2 addition (reference value: 116 +/- 3%)
[14] = target: T2, Urotensin-2 receptor (Rattus norvegicus); assay: Modulation of urotensin-2 receptor in Sprague-Dawley rat thoracic aortic ring assessed as reduction of human urotensin-2-induced aortic ring contraction preincubated for 15 mins followed by human urotensin-2 addition
[15] = target: T2, Urotensin-2 receptor (Rattus norvegicus); assay: Modulation of urotensin-2 receptor in Sprague-Dawley rat thoracic aortic ring assessed as urotensin-2 related peptide Emax for induction of aortic ring contraction at 14 uM preincubated for 15 mins followed by urotensin-2 related peptide addition (reference value: 132 +/- 4%)
[16] = target: T2, Urotensin-2 receptor (Rattus norvegicus); assay: Noncompetitive antagonist activity at urotensin-2 receptor in Sprague-Dawley rat thoracic aortic ring assessed as reduction in human urotensin-2-induced response at 4 uM by double reciprocal plot analysis
Rattus norvegicus = organism: Rattus norvegicus; assay: Modulation of […] in Sprague-Dawley rat thoracic aortic ring assessed as change in human endothelin-1-induced aortic ring contraction at 1.4 x 10^-5 M
[17] = target: T2, Urotensin-2 receptor (Rattus norvegicus); assay: Modulation of urotensin-2 receptor in Sprague-Dawley rat thoracic aortic ring assessed as human urotensin-2 Emax for induction of aortic ring contraction at 8 uM preincubated for 15 mins followed by human urotensin-2 addition (reference value: 116 +/- 3%); outline: as §2
[18] = target: T2, Urotensin-2 receptor (Rattus norvegicus); assay: Modulation of urotensin-2 receptor in Sprague-Dawley rat thoracic aortic ring assessed as urotensin-2 related peptide Emax for induction of aortic ring contraction at 8 uM preincubated for 15 mins followed by urotensin-2 related peptide addition (reference value: 132 +/- 4%)

Row | Compound | Activity [2] | Emax [3] | Emax [4] | Activity [5] | inhibition [8] | further results
1 | NCCC[C@@H]1N=C(c2ccc(-c3ccccc3)cc2)c2[nH]c(C(=O)O)cc2N(CCc2ccc(O)cc2)C1=O | inactive | 97% | 93% |  |  | Activity [1]: 117%
2 | NCCC[C@@H]1N=C(c2cccc3ccccc23)c2[nH]c(C(=O)O)cc2N(CCc2ccc(O)cc2)C1=O | inactive | 74% | 46% | inactive |  | 
3 | NCCC[C@@H]1N[C@H](c2ccc(-c3ccccc3)cc2)c2[nH]c(C(=O)O)cc2N(CCc2ccc(O)cc2)C1=O | inactive |  |  | inactive |  | Emax [6]: 162%; Emax [7]: 139%
4 | NCCC[C@@H]1N=C(c2ccc3ccccc3c2)c2[nH]c(C(=O)O)cc2N(CCc2ccc(O)cc2)C1=O | inactive | 70% | 142% | inactive |  | 
5 | NCCCC[C@@H]1N=C(c2ccc3ccccc3c2)c2[nH]c(C(=O)O)cc2N(CCc2ccc(O)cc2)C1=O | inactive | 80% | 51% | inactive |  | 
6 | NCCC[C@@H]1N[C@@H](c2cccc3ccccc23)c2[nH]c(C(=O)O)cc2N(CCc2ccc(O)cc2)C1=O | inactive | 148% | 238% |  | 25% | 
7 | NCCCC[C@@H]1N=C(c2ccc(-c3ccccc3)cc2)c2[nH]c(C(=O)O)cc2N(CCc2ccc(O)cc2)C1=O | inactive |  |  | inactive |  | Emax [9]: 128%; Emax [10]: 110%
8 | NCCC[C@@H]1N[C@H](c2cccc3ccccc23)c2[nH]c(C(=O)O)cc2N(CCc2ccc(O)cc2)C1=O | inactive | 139% | 210% |  | 25% | 
9 | NCCCC[C@@H]1N[C@H](c2ccc(-c3ccccc3)cc2)c2[nH]c(C(=O)O)cc2N(CCc2ccc(O)cc2)C1=O | inactive |  |  |  | 25% | Emax [11]: 0%; Emax [12]: 63%; Emax [13]: 92%; Activity [14]: Dose-dependent effect; Emax [15]: 185%; Kb [16]: 2900 nM; pKb [16]: 5.54; Activity (Rattus norvegicus): inactive
10 | NCCCC[C@@H]1N[C@@H](c2ccc3ccccc3c2)c2[nH]c(C(=O)O)cc2N(CCc2ccc(O)cc2)C1=O | inactive | 194% | 107% |  | 25% | 
11 | NCCCC[C@@H]1N=C(c2cccc3ccccc23)c2[nH]c(C(=O)O)cc2N(CCc2ccc(O)cc2)C1=O | inactive |  |  | inactive |  | Emax [17]: 123%; Emax [18]: 60%
12 | NCCCC[C@@H]1N[C@@H](c2ccc(-c3ccccc3)cc2)c2[nH]c(C(=O)O)cc2N(CCc2ccc(O)cc2)C1=O | inactive |  |  | inactive |  | Emax [11]: 121%; Emax [15]: 113%
13 | NCCCC[C@@H]1N[C@H](c2ccc3ccccc3c2)c2[nH]c(C(=O)O)cc2N(CCc2ccc(O)cc2)C1=O | inactive | 175% | 217% |  | 25% | 
